One assay deals with Candida albicans. As to the kind of experiment: Antimicrobial activity against Candida albicans ATCC 90028 by NCCLS method. Type of assay: functional, organism-based. The essentials: (§1)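 Samples serially diluted in 20% DMSO/saline, tested in duplicate. Inocula set by OD630: C. albicans RPMI pH 4.5, 1·10^4 CFU/mL; C. neoformans Sabouraud dextrose, 1·10^5; MRSA cation-adjusted Mueller-Hinton pH 7.3, 5·10^5; M. intracellulare 7H9/OADC + 5% Alamar Blue pH 7.3, 2·10^6; A. fumigatus RPMI pH 7.3 + 5% Alamar Blue, 3·10^4.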

Another assay concerns Cryptococcus neoformans. As to the kind of experiment: Antimicrobial activity against Cryptococcus neoformans ATCC 90113 by NCCLS method. The class given is functional, organism-based. A digest of the protocol: as §1
For another assay, the system named is Staphylococcus aureus. As to the kind of experiment: Antimicrobial activity against methicillin-resistant Staphylococcus aureus ATCC 43300 by NCCLS method. The class given is functional, organism-based. A digest of the protocol:
as §1

Assay [1] concerns Mycobacterium intracellulare. Put plainly: Antimicrobial activity against Mycobacterium intracellular ATCC 23068 by alamar blue assay. Type of assay: functional, organism-based. A digest of the protocol:
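Samples serially diluted in 20% DMSO/saline, tested in duplicate. Inocula set by OD630: C. albicans RPMI pH 4.5, 1·10^4 CFU/mL; C. neoformans Sabouraud dextrose, 1·10^5; MRSA cation-adjusted Mueller-Hinton pH 7.3, 5·10^5; M. intracellulare 7H9/OADC + 5% Alamar Blue pH 7.3, 2·10^6; A. fumigatus RPMI pH 7.3 + 5% Alamar Blue, 3·10^4. Read at 630 nm or 544ex/590em before and after incubation.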

The next assay has as its system Aspergillus fumigatus. As to the kind of experiment: Antimicrobial activity against Aspergillus fumigatus ATCC 90906 by alamar blue assay. Type of assay: functional, organism-based. The settings on record: Aspergillus fumigatus, ATCC 90906; for IC50: read-out: IC50. A digest of the protocol:
as §1

A further assay concerns Leishmania donovani. Put plainly: Antileishmanial activity against Leishmania donovani promastigotes after 48 hrs by alamar blue assay. The class given is functional, organism-based.
The test system of the next assay is SK-MEL. As to the kind of experiment: Cytotoxicity against human SK-MEL cells after 48 hrs by neutral red assay. The class given is functional, cell-based. A digest of the protocol: (§2)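 Cells seeded at 25,000/well, incubated 24 h, then exposed to samples for 48 h. Viable cells measured by Neutral Red uptake. IC50 from logarithmic plots of growth inhibition vs concentration. Doxorubicin positive control, DMSO vehicle control.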

Another assay relates to KB. As to the kind of experiment: Cytotoxicity against human KB cells after 48 hrs by neutral red assay. Type of assay: functional, cell-based. A digest of the protocol:
as §2

For a further assay, the system named is BT-549. As to the kind of experiment: Cytotoxicity against human BT549 cells after 48 hrs by neutral red assay. Type of assay: functional, cell-based. The settings on record: BT-549, 48 h. A digest of the protocol: as §2
The next assay relates to SK-OV-3. As to the kind of experiment: Cytotoxicity against human SKOV3 cells after 48 hrs by neutral red assay. The class given is functional, cell-based. The settings on record: SK-OV-3, 48 h. A digest of the protocol: as §2
The test system of assay [2] is Vero. Put plainly: Cytotoxicity against african green monkey Vero cells after 48 hrs by neutral red assay. Type of assay: cell-based, Chlorocebus sabaeus. The essentials:
as §2

For a further assay, the system named is LLC-PK1. As to the kind of experiment: Cytotoxicity against pig LLC-PK1 cells after 48 hrs by neutral red assay. The class given is cell-based, Sus scrofa. The settings on record: Sus scrofa, LLC-PK1, 48 h; read-out: IC50. The essentials: as §2
Assay [3] has as its system Vero. Put plainly: Cytotoxicity against african green monkey Vero cells. Type of assay: cell-based. The settings on record: Chlorocebus sabaeus. The essentials: as §2
Assay [4] is described as follows: Selectivity index, IC50 for african green monkey (Cercopithecus aethiops) Vero cells to IC50 for chloroquine-sensitive Plasmodium falciparum D6. The class given is functional. The essentials:
(§3)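 Selectivity index = IC50 against VERO cells divided by IC50 against P. falciparum (D6 or W2, respectively), each from the corresponding in-house assay.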

The next assay deals with Plasmodium falciparum. Put plainly: Antimalarial activity after 72 hrs against chloroquine-resistant Plasmodium falciparum W2 by pLDH activity. Type of assay: functional, organism-based. The settings on record: W2, 72 h. A digest of the protocol:
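P. falciparum-infected red cells (2% parasitemia, 2% hematocrit) in RPMI-1640 with 10% human serum and 60 μg/mL amikacin, exposed to serial sample concentrations. Gassed with 90% N2/5% O2/5% CO2, incubated 37 °C for 72 h. Parasite LDH activity read colorimetrically with Malstat reagent.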

A short description of assay [5]: Selectivity index, IC50 for african green monkey (Cercopithecus aethiops) Vero cells to IC50 for […]. Type of assay: functional. A digest of the protocol:
as §3

The subject of assay [6] is Plasmodium berghei. Put plainly: Antimalarial activity as reduced parasitaemia at day 17 against Plasmodium berghei NK65 infected Swiss Webster mice (Mus musculus) at 10 mg/kg/day intraperitoneal dose for 3 days. More on the design: scale not given: the % may be the effect or the level left. The class given is functional. A digest of the protocol:
(§4)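 Peters 4-day suppressive test: male Swiss Webster mice (18–20 g) inoculated ip with 2·10^7 P. berghei NK-65 parasitized red cells. Compound in DMSO:PEG:water (1:3:6) given ip ~2 h post-infection, then once daily for 3 days (days 0–2). 5 mice/group; vehicle-treated control. Giemsa-stained tail blood smears read to day 28. % suppression = 100 − (treated/untreated parasitemia × 100). Cure = no parasitemia until day 28. Mice observed after each dose for signs of toxicity.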

Assay [7] relates to Plasmodium berghei. Put plainly: Antimalarial activity as elimination of parasitaemia at day 28 against Plasmodium berghei NK65 infected Swiss Webster mice (Mus musculus) at 10 mg/kg/day intraperitoneal dose for 3 days. Type of assay: functional, organism-based. The essentials:
as §4

Assay [8] has as its system Plasmodium berghei. Put plainly: Antimalarial activity as reduced parasitaemia at day 10 against Plasmodium berghei NK65 infected Swiss Webster mice (Mus musculus) at 10 mg/kg/day intraperitoneal dose for 3 days. The class given is functional. More on the design: scale not given: the % may be the effect or the level left. A digest of the protocol:
as §4

The nature of assay [9]: Toxicity in RBC assessed as hemolysis. The class given is cell-based. The settings on record: Erythrocyte.

In brackets after ≈: the same amount, converted by molar mass. Activity calls are given as the source filed them. The calls are words filed in the database; no cut-off is given here.

Regarding `C[C@@H]1N[C@H](CCCCCCCCCCc2cc(CCCCCCCCCC[C@H]3CC[C@@H](O)[C@@H](C)N3)c[n+]3c2CCC3)CC[C@H]1O` [ISOPROSOPILOSIDINE], the IC50 result is “Not Active” in the assay on Candida albicans; 0.55 µg/mL with Cryptococcus neoformans; 0.6 µg/mL with Staphylococcus aureus; 1.5 µg/mL in [1]; 6.5 µg/mL in the assay on Aspergillus fumigatus; 3.3 µg/mL with SK-MEL. The IC50 in the assay with KB is 7 µg/mL; in the assay on BT-549, 6.75 µg/mL; in the assay on SK-OV-3, 4.5 µg/mL; in the assay on Vero [2] (vero), “Not Active”; with LLC-PK1, 21.3 µg/mL; in the assay with Vero [3] it was over 23.8 µg/mL. In the assay on Plasmodium falciparum, this compound came in with an IC50 of 0.12 µg/mL. In addition, the MFC result with Candida albicans is “inactive”. The MIC result in the assay with Candida albicans was “inactive”. Moreover, the MFC came to 1.25 µg/mL against Cryptococcus neoformans and 10 µg/mL with Aspergillus fumigatus. The MIC against Cryptococcus neoformans was determined as 1.25 µg/mL; in assay [1] it was 2.5 µg/mL; in the assay on Aspergillus fumigatus, 10 µg/mL. This compound showed an MBC against Staphylococcus aureus of 20 µg/mL. Moreover, in assay [1], the MBC result is “inactive”. This compound showed an IC90 with Leishmania donovani of 2.5 µg/mL. The results for the “Ratio IC50” value in assay [4] and in assay [5] were over 567 and over 198, respectively.

For `CCO[C@H]1O[C@@H]2O[C@@]3(C)CC[C@H]4[C@H](C)CC[C@@H]([C@H]1C)[C@@]24OO3` [ARTEMOTIL], the Activity in the assay with Plasmodium berghei [6] and in the assay with Plasmodium berghei [8] was 100% throughout. Further, in the assay with Plasmodium berghei [7], the outcome was Active.

In the case of `C[C@@H]1[C@H](O)[C@@H](C)/C=C/C=C/C=C/C=C/C=C/C=C/C=C/[C@H](O[C@@H]2O[C@H](C)[C@@H](O)[C@H](N)[C@@H]2O)C[C@@H]2O[C@](O)(C[C@@H](O)C[C@@H](O)[C@H](O)CC[C@@H](O)C[C@@H](O)CC(=O)O[C@H]1C)C[C@H](O)[C@H]2C(=O)O` [AMPHOTERICIN B], the MIC in the assay with Candida albicans (Candida albicans, ATCC 90028) worked out at 0.63 µg/mL (≈ 0.682 µM); in the assay with Aspergillus fumigatus it was 0.63 µg/mL (≈ 0.682 µM). Besides, the IC50 was 0.35 µg/mL (≈ 0.379 µM) with Candida albicans (Candida albicans, ATCC 90028, read-out: IC50); 0.45 µg/mL (≈ 0.487 µM) with Cryptococcus neoformans; 0.4 µg/mL (≈ 0.433 µM) in the assay with Aspergillus fumigatus; 5 µg/mL (≈ 5.41 µM) in the assay with SK-MEL; over 25 µg/mL in the assay with KB; 5.5 µg/mL (≈ 5.95 µM) with BT-549. Further, the IC50 was over 25 µg/mL in the assay on SK-OV-3; 7.5 µg/mL (≈ 8.12 µM) in the assay on Vero [2] (Chlorocebus sabaeus, Vero, 48 h, read-out: IC50); 3.9 µg/mL (≈ 4.22 µM) in assay [9].

The record behind these values is ChEMBL document CHEMBL1151806, “Indolizidine, antiinfective and antiparasitic compounds from Prosopis glandulosa var. glandulosa” (J Nat Prod, 2009).
